As a reminder, the IC50 is the point on the concentration scale where inhibition reaches its midpoint. A high value points to weaker potency in that assay.

The record followed here is ChEMBL document CHEMBL4130379, “Design, synthesis and bioevaluation of antitubulin agents carrying diaryl-5,5-fused-heterocycle scaffold” (Eur J Med Chem, 2017).

Active and inactive are the calls of the source. The rule behind the calls is not given here.

The subject of experiment [1] is SGC-7901. The experiment can be described thus: Antiproliferative activity against human SGC7901 cells after 72 hrs by MTT assay. It is filed as functional, cell-based. The conditions noted are these: SGC-7901, 72 h. An outline of the steps: (§1)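 MTT assay on human SGC-7901 gastric adenocarcinoma, A549 lung adenocarcinoma and HT-1080 fibrosarcoma cells. The read-out was the half maximal inhibitory concentration (IC50). SMART and ABI were run in parallel as positive controls.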

The test system of the next experiment is A549. Put plainly: Antiproliferative activity against human A549 cells after 72 hrs by MTT assay. The class given is functional, cell-based. The conditions noted are these: A549, 72 h. An outline of the steps: as §1
(In general: Formazan colour is commonly taken as a measure of viable cells.)

In a further experiment the test system is HT-1080. The experiment can be described thus: Antiproliferative activity against human HT1080 cells after 72 hrs by MTT assay. The class given is functional, cell-based. The conditions noted are these: HT-1080, 72 h. The procedure, abridged: as §1
Experiment [2] relates to SGC-7901. The experiment can be described thus: Cell cycle arrest in human SGC7901 cells assessed as decrease in cell levels at S phase at 0.044 uM after 6 to 72 hrs by propidium iodide staining-based flow cytometry. The class given is functional. The procedure, abridged: (§2)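 Time-course study in SGC-7901 cells treated with test agent. Cell cycle distribution (sub-G1, G0/G1, S, G2/M) and polyploidy were analysed by flow cytometry at successive time points.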
For orientation: In flow cytometry, cells or beads pass a laser one at a time.

Experiment [3] has as its system SGC-7901. Put plainly: Cell cycle arrest in human SGC7901 cells assessed as decrease in cell levels at G0/G1 phase at 0.044 uM after 6 to 72 hrs by propidium iodide staining-based flow cytometry. The class given is functional. The procedure, abridged:
as §2

A further experiment is filed under the species Homo sapiens. Put plainly: Induction of cytoplasmic microtubule network disassembly in human SGC7901 cells at 2 times antiproliferative IC50 after 48 hrs by DAPI staining-based immunofluorescence microscopic method. It is filed as cell-based.
Experiment [4] has as its system SGC-7901. Put plainly: Cell cycle arrest in human SGC7901 cells assessed as induction of polyploidy at S phase at 0.044 uM after 24 hrs by propidium iodide staining-based flow cytometry. The class given is functional. An outline of the steps: as §2
Experiment [5] concerns SGC-7901. The experiment can be described thus: Cell cycle arrest in human SGC7901 cells assessed as accumulation at sub-G1 phase at 0.044 uM after 6 to 72 hrs by propidium iodide staining-based flow cytometry. It is filed as functional. An outline of the steps: as §2
Experiment [6] in a line: Inhibition of porcine brain tubulin polymerization preincubated for 1 min followed by GTP addition measured at 1 min intervals for 90 mins by spectrophotometric method.
The species entered for another experiment is Sus scrofa. The description is as above.
In experiment [7] the test system is SGC-7901. Put plainly: Cell cycle arrest in human SGC7901 cells assessed as accumulation at G2/M phase at 0.044 uM by propidium iodide staining-based flow cytometry. The class given is functional. The conditions noted are these: TDE = time-dependent effect. The procedure, abridged:
as §2

`COc1cc(C(=O)c2c[nH]c(-c3ccccc3)n2)cc(OC)c1OC`: the results for the IC50 with SGC-7901 [1], in the experiment with A549 and in the experiment on HT-1080 were 0.81 µM, 0.98 µM and 0.15 µM, respectively.
The corresponding values for `COc1ccc(-c2nn3c(-c4ccc5c(c4)OCO5)nnc3s2)cc1` are 25.6 µM, 29.7 µM and 24.5 µM.
Take `Cc1ccc(-c2nn3c(-c4ccc5c(c4)OCO5)nnc3s2)cc1`: the IC50 in the experiment with SGC-7901 [1] stood at 24 µM; with A549, 27.7 µM; with HT-1080, 26.8 µM.
On to `COc1ccc(-c2nn3c(-c4ccc(OC)c(OC)c4OC)nnc3s2)cc1N`, for which the IC50 in the experiment with SGC-7901 [1] is 0.062 µM; with A549, 0.082 µM; in the experiment on HT-1080 it was 0.073 µM.
The corresponding values for `COc1cccc(-c2nnc3sc(-c4ccc(OC)c([N+](=O)[O-])c4)nn23)c1` are 34.7 µM, 29.5 µM and 33 µM.
The corresponding values for `COc1ccc(-c2cc3[nH]nc(-c4cc(OC)c(OC)c(OC)c4)n3n2)cc1N` are 13.8 µM, 17.4 µM and 17.8 µM.
The corresponding values for `COc1ccc(-c2nn3c(-c4ccc(OC)c(OC)c4OC)nnc3s2)cc1` are 3.75 µM, 2.29 µM and 1.88 µM.
As for `COc1ccc(-c2nn3c(-c4cc(OC)c(OC)c(OC)c4)nnc3s2)cc1N`, the result in the experiment on SGC-7901 [2], in the experiment on SGC-7901 [3], in the experiment listed under Homo sapiens, in the experiment on SGC-7901 [4] and with SGC-7901 [5] was Active. For the same compound, the IC50 in the experiment on SGC-7901 [1] stood at 0.022 µM; with A549, 0.029 µM; in the experiment with HT-1080, 0.027 µM; in [6], 0.77 µM. The inhibition entry in the experiment listed under Sus scrofa was “Dose-dependent effect”. The Activity entry in the experiment on SGC-7901 [7] was “Tde”.
Regarding `COc1cc(-c2n[nH]c3cc(-c4ccc(C)cc4)nn23)cc(OC)c1OC`, the IC50 in the experiment on SGC-7901 [1] amounted to 33.5 µM; in the experiment on A549, 29.3 µM; in the experiment with HT-1080 it was 51.3 µM.
For the compound `COc1ccc(-c2nnc3sc(-c4ccc(OC)c([N+](=O)[O-])c4)nn23)cc1`, the IC50 in the experiment with SGC-7901 [1] turned out to be 22.1 µM; in the experiment on A549, 26.9 µM; in the experiment with HT-1080 it was 27.3 µM.
The corresponding values for `COc1ccc(-c2nn3c(-c4ccc5c(c4)OCO5)nnc3s2)cc1[N+](=O)[O-]` are 37.8 µM, 32.8 µM and 30.3 µM.
For the compound `COc1ccc(-c2nnc3sc(-c4ccc(OC)c(N)c4)nn23)cc1`, the figures for the IC50 in the experiment on SGC-7901 [1], in the experiment with A549 and in the experiment with HT-1080 were 14.2 µM, 14.9 µM and 16.4 µM, respectively.
The corresponding values for `COc1cc(-c2n[nH]c3cc(-c4ccc(Cl)cc4)nn23)cc(OC)c1OC` are 6.12 µM, 1.21 µM and 6.81 µM.
The corresponding values for `COc1cccc(-c2nnc3sc(-c4ccc(OC)c(N)c4)nn23)c1` are 0.059 µM, 0.12 µM and 0.088 µM.
For the compound `COc1ccc(-c2nn3c(-c4cc(OC)c(OC)c(OC)c4)nnc3s2)cc1[N+](=O)[O-]`, the IC50 with SGC-7901 [1] was 23.2 µM; in the experiment on A549 it was 26.5 µM; in the experiment with HT-1080, 30.2 µM.
The corresponding values for `COc1ccc(-c2cc3[nH]nc(-c4cc(OC)c(OC)c(OC)c4)n3n2)cc1[N+](=O)[O-]` are 48.3 µM, 58.2 µM and 35.6 µM.
The corresponding values for `COc1ccc(-c2nn3c(-c4ccc5c(c4)OCO5)nnc3s2)cc1N` are 0.057 µM, 0.272 µM and 0.327 µM.
The corresponding values for `COc1ccc(-c2nn3c(-c4ccc(OC)c(OC)c4OC)nnc3s2)cc1[N+](=O)[O-]` are 32.5 µM, 33.8 µM and 35.1 µM.
Consider `COc1ccc(-c2nn3c(-c4ccc(OC)c(OC)c4)nnc3s2)cc1N`, for which the figures for the IC50 with SGC-7901 [1], in the experiment with A549 and in the experiment with HT-1080 were 0.083 µM, 0.522 µM and 0.339 µM, respectively.
Regarding `COc1cc(C(=O)c2csc(-c3ccccc3)n2)cc(OC)c1OC`, the IC50 with SGC-7901 [1] was found to be 0.019 µM; in the experiment on A549, 0.029 µM; with HT-1080, 0.028 µM. The result in the experiment listed under Homo sapiens was Active.
For the compound `COc1ccc(-c2nnc3sc(-c4ccc(OC)c([N+](=O)[O-])c4)nn23)cc1OC`, the IC50 in the experiment on SGC-7901 [1] came to 37.7 µM; in the experiment with A549, 30.4 µM; in the experiment with HT-1080, 32.8 µM.
The corresponding values for `COc1ccc(-c2nnc3sc(-c4ccc(C)cc4)nn23)c(OC)c1OC` are 0.186 µM, 0.803 µM and 0.089 µM.
The corresponding values for `COc1ccc(-c2cc3[nH]nc(-c4cc(OC)c(OC)c(OC)c4)n3n2)cc1` are 26.8 µM, 26.4 µM and 26.5 µM.
